Screening data from PubChem BioAssay.
KDM4C inh = blocks human GASC-1 (KDM4C) demethylase activity; inhibition, % at 12.5 µM; Q9H3R0; GST-KDM4C 2-372, H3K9me3 peptide, LANCE TR-FRET; 96,000 compounds, 0.15% hits;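 active means mean replicate inhibition above about 25%, with at least 55% of replicates also reaching it, limit read from the data, passing the limit was not always enough; inconclusive means only one of those two conditions met; inactive means neither condition met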
Target sequence (Q9H3R0 2-372 limits assumed): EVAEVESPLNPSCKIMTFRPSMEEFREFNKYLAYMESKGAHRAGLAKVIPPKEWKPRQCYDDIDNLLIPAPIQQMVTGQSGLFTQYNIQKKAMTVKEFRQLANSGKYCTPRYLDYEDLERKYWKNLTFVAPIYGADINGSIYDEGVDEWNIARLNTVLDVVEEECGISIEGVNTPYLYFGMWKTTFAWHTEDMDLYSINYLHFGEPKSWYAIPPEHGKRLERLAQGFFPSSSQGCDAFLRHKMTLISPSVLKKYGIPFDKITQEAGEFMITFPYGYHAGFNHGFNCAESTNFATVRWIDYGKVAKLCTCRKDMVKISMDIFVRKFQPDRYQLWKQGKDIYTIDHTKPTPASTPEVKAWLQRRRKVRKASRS
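reagent = H3K9me3 peptide substrate, Fe(II), 2-oxoglutarate | system = GST-tagged GASC-1 (JMJD2C) catalytic fragment, aa 2-372 | amount = enzyme final amount 10 nM | read-out = Fall in 671/618 emission ratio as inhibition | medium = HEPES buffer, pH 7.5, plus ascorbate | schedule = 30 min reaction, 60 min detection, RT | measured by = LANCE TR-FRET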
T cruzi growth-1 = inhibitors of T. cruzi proliferation; T. cruzi beta-gal in NIH3T3, GalScreen luminescence, 90 h; 77,000 compounds, 5.9% hits; inhibition, % at 8.34 µM;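 active means mean inhibition above about 93%, with at least 55% of replicates each passing it, limit read from the data, passing the limit was not always enough; inconclusive means only one of those two conditions holds; inactive means neither condition holds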
Pf Dd2 growth = P. falciparum Dd2 growth inhibition; SYBR Green, 72 h; active compounds read low; activity change, % at 10 µM; 94,000 compounds, 2.3% hits; AID 1159554; in the data active means activity change below about -80%; inconclusive means no clear call, values can overlap the other calls
IDH1 R132H inh = IDH1 R132H (human) inhibition | 70,000 compounds, 0.18% hits | IDH1 R132H reductase, diaphorase/resazurin fluorescence, 60 min | inhibition, % at 10 µM; in the data active means inhibition above about 34%; inconclusive means no clear call, values can overlap the other calls; inactive means below about 11%
T cruzi growth-2 = inhibitors of T. cruzi proliferation | shares compounds with T cruzi growth-1 | T. cruzi beta-gal in NIH3T3, GalScreen luminescence, 90 h | inhibition, % at 8.35 µM | 5,600 compounds, 72% hits | AID 651739;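 active means mean replicate inhibition above about 95% and at least 55% of replicates individually reaching it, limit read from the data; inconclusive means only one of the two criteria is met; inactive means neither criterion is met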
T cruzi growth-3 = Trypanosoma cruzi proliferation inhibition | inhibition, % at 2.09 µM | shares compounds with T cruzi growth-1 | T. cruzi beta-gal in NIH3T3, GalScreen luminescence, 90 h | 5,600 compounds, 21% hits;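 active means mean inhibition above about 95%, with at least 55% of replicates also reaching it, limit read from the data; inconclusive means meets just one of the two conditions; inactive means meets neither condition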
NIH3T3 tox = kills mouse NIH/3T3 fibroblasts; shares compounds with T cruzi growth-1; NIH/3T3 viability, CellTiter-Glo ATP luminescence, 90 h; 5,600 compounds, 14% hits; cytotoxicity (signal decrease), % at 8.35 µM; AID 651742;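 active means mean signal decrease across replicates above about 35% based on untreated-well scatter, with enough replicates individually passing, limit read from the data; inconclusive means no rule stated though some were filed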
3T3 cytotox 2 = cytotoxicity in mouse NIH/3T3 fibroblasts | NIH/3T3 viability, CellTiter-Glo ATP luminescence, 90 h | inhibition, % at 24.9 µM | shares compounds with T cruzi growth-1 | 5,600 compounds, 56% hits;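 active means mean loss of cell viability signal at or above a set limit, and enough replicates individually reaching it; inconclusive means meets only the mean limit or only the replicate share; inactive means meets neither condition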
A number is an active result; . = inactive; ? = inconclusive; / = no result shown. A selection: hits, their analogues and other compounds. The true share with any hit is near 5.9%.

SMILES	KDM4C inh	T cruzi growth-1	Pf Dd2 growth	IDH1 R132H inh	T cruzi growth-2	T cruzi growth-3	NIH3T3 tox	3T3 cytotox 2
Cc1ccc(-c2ccc3c(c2)O[C@H](CN(C)C(=O)NC(C)C)[C@H](C)CN([C@@H](C)CO)S3(=O)=O)cc1	.	.	.	.	/	/	/	/
CCCC#Cc1cnc2c(c1)C(=O)N([C@H](C)CO)C[C@H](C)[C@@H](CN(C)Cc1ccccc1F)O2	.	.	.	.	/	/	/	/
CN1C(=O)c2cc(NC(=O)C3CC3)ccc2OC[C@@H]2O[C@H](CC(=O)NCCN3CCCC3)CC[C@@H]21	.	?	.	/	.	.	.	.
CCCC#Cc1ccc([C@@H]2[C@H]3CN(C(=O)c4ccc5c(c4)OCO5)CCCCN3[C@H]2CO)cc1	.	.	.	/	/	/	/	/
CN1C(=O)c2cc(NC(=O)c3ccc(F)c(F)c3)ccc2OC[C@H]2O[C@H](CC(=O)N[C@H]3CCN(Cc4ccccc4)C3)CC[C@H]21	.	102	/	/	107	.	.	.
COc1cccc(S(=O)(=O)N(C)C[C@@H]2Oc3ncc(-c4cccc(C(=O)N(C)C)c4)cc3C(=O)N([C@@H](C)CO)C[C@H]2C)c1	.	.	.	.	/	/	/	/
CCn1c(SCC(=O)Nc2cccc(C)c2C)nnc1-c1ccc(Cl)c(Cl)c1	/	/	/	.	/	/	/	/
C[C@H](CO)N1C[C@H](C)[C@H](CN(C)C(=O)Nc2ccc(C(F)(F)F)cc2)OCCCC[C@H](C)Oc2ccc(NS(=O)(=O)c3cccs3)cc2C1=O	.	96.7	.	.	96.8	105.0	.	.
C[C@H](CO)N1C[C@H](C)[C@H](CN(C)C(=O)Nc2ccc(C(F)(F)F)cc2)OCCCC[C@H](C)Oc2ccc(NC(=O)Cc3ccccc3)cc2C1=O	.	?	.	/	103	102	.	33
COc1cccc(S(=O)(=O)N2CCCCN3[C@H](C2)[C@H](c2ccc(-c4cccnc4)cc2)[C@@H]3CO)c1	.	105.3	.	/	103.4	.	.	.
CC(C)CC#Cc1cnc2c(c1)C(=O)N([C@@H](C)CO)C[C@@H](C)[C@H](CN(C)Cc1ccc(F)cc1)O2	.	?	.	.	103.7	.	.	104.6
O=C(Nc1cc(F)ccc1F)N1CCCCN2[C@H](CO)[C@H](c3ccc(-c4cncnc4)cc3)[C@H]2C1	.	112	.	/	107	.	.	.
COc1ccc(S(=O)(=O)N(C)C[C@@H]2Oc3ccc(NS(=O)(=O)c4ccc(F)cc4)cc3CC(=O)N([C@@H](C)CO)C[C@@H]2C)cc1	.	.	.	.	/	/	/	/
Cc1nnc(SCC(=O)Nc2ccccc2C(F)(F)F)n1-c1ccc(Cl)cc1	/	/	/	.	/	/	/	/
COc1ccc(S(=O)(=O)N2CCCCN3[C@H](CO)[C@@H](c4ccc(-c5cccnc5)cc4)[C@H]3C2)cc1	.	113.1	.	/	.	.	.	.
C[C@@H]1CCCCO[C@@H](CN(C)Cc2ccncc2)[C@H](C)CN([C@H](C)CO)C(=O)c2cc(NS(C)(=O)=O)ccc2O1	.	102	.	.	.	.	.	.
OC[C@@H]1[C@@H](c2ccc(C#Cc3ccccc3F)cc2)[C@H]2CN(Cc3cncnc3)CCCCN12	.	.	.	/	/	/	/	/
C[C@H](CO)N1C[C@H](C)[C@H](CN(C)C(=O)C2CCCCC2)OCCCC[C@H](C)Oc2ccc(NS(=O)(=O)c3cccs3)cc2C1=O	.	115	.	.	.	.	.	.
COc1ccc(C#Cc2ccc3c(c2)[C@@H]2[C@@H](CCN2C(=O)c2ccccc2F)[C@@H](CO)N3)cc1	.	106	.	/	102	.	.	.
C[C@@H]1CN([C@H](C)CO)S(=O)(=O)c2ccc(C3=CCCC3)cc2O[C@@H]1CN(C)CC1CC1	.	.	.	.	/	/	/	/
CCc1c(O)cc(O)c2c1O[C@H](C)CC2=O	/	/	/	.	/	/	/	/
CC(C)CC#Cc1ccc2c(c1)O[C@@H](CN(C)Cc1cccnc1)[C@@H](C)CN([C@H](C)CO)S2(=O)=O	.	.	/	.	/	/	/	/
C[C@H]1CN([C@@H](C)CO)C(=O)Cc2cc(NC(=O)Cc3ccccc3)ccc2O[C@H]1CN(C)Cc1ccc(Cl)c(Cl)c1	.	?	.	.	100	.	.	105
COc1ccc(N(CC(=O)Nc2cc(C)ccc2C)S(C)(=O)=O)cc1OC	/	/	/	.	/	/	/	/
C[C@H](CO)N1C[C@H](C)[C@H](CN(C)Cc2ccc3c(c2)OCO3)Oc2ncc(/C=C/c3ccccc3)cc2C1=O	.	111	.	.	98	.	.	103
COc1ccc(C#Cc2ccc([C@@H]3[C@H]4CN(C(=O)Nc5cccc(F)c5)CCCCN4[C@H]3CO)cc2)cc1	.	.	.	/	/	/	/	/
CCCNC(=O)N1CC2(C1)CN(C(=O)NC(C)C)[C@@H](CO)c1c2c2ccc(OC)cc2n1C	/	/	.	/	/	/	/	/
Cc1ccc(S(=O)(=O)N[C@H]2C=C[C@H](CC(=O)N3CCC(Cc4ccccc4)CC3)O[C@H]2CO)cc1	.	125	.	.	103	.	.	.
